Calls of active or inactive are those of the source. The rule behind the calls is not given here.
Tests used:
Blood = experiment: Inhibition of calcium ionophore A-23187-stimulated LTB4 production in human whole blood by ELISA; format: functional, tissue-based
Procedure, shortened: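 Heparinized human whole blood preincubated 15 min at 37 °C with compound in DMSO. Stimulated 30 min at 37 °C with A23187 (2 μL of 1.5 mM into 150 μL). Plasma LTB4 measured by ELISA at 1:100 dilution; IC50 by nonlinear regression. A single value is one assay averaging two donors.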

Cytochrome P450 2D6 = Cytochrome P450 2D6 (Homo sapiens, UniProt P10635); experiment: Inhibition of CYP2D6; format: ADME
Cytochrome P450 2D6, sequence (P10635 whole entry): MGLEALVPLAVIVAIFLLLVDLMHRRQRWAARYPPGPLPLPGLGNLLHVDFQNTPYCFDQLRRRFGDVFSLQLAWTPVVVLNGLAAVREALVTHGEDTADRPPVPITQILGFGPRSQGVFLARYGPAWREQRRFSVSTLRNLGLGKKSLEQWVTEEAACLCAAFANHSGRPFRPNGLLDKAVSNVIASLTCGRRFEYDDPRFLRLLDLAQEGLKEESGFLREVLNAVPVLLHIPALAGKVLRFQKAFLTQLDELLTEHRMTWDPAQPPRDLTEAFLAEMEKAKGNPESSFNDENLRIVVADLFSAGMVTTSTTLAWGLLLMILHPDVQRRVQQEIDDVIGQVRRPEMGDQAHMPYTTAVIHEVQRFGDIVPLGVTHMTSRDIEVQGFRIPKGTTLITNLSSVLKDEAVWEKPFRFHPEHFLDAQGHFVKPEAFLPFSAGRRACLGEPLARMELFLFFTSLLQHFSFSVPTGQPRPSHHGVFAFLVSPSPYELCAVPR

Cytochrome P450 2C9 = Cytochrome P450 2C9 (Homo sapiens, UniProt P11712); experiment: Inhibition of CYP2C9; format: ADME
Cytochrome P450 2C9, sequence (P11712 whole entry): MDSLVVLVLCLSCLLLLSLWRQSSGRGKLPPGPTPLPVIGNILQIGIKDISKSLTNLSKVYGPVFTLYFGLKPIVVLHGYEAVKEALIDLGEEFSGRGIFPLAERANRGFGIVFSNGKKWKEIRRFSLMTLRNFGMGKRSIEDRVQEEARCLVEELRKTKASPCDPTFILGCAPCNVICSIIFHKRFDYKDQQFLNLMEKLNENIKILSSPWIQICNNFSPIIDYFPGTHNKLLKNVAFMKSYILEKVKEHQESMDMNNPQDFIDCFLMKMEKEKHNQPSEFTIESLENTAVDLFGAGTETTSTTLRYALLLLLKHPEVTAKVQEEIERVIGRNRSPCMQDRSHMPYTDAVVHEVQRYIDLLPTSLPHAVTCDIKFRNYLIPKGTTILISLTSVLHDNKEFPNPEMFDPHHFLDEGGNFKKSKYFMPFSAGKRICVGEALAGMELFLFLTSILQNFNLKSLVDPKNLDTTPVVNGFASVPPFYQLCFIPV

CYP3A4 = CYP3A4 (Homo sapiens, UniProt P08684); experiment: Inhibition of CYP3A4 at 10 uM; format: ADME
CYP3A4, sequence (P08684 whole entry): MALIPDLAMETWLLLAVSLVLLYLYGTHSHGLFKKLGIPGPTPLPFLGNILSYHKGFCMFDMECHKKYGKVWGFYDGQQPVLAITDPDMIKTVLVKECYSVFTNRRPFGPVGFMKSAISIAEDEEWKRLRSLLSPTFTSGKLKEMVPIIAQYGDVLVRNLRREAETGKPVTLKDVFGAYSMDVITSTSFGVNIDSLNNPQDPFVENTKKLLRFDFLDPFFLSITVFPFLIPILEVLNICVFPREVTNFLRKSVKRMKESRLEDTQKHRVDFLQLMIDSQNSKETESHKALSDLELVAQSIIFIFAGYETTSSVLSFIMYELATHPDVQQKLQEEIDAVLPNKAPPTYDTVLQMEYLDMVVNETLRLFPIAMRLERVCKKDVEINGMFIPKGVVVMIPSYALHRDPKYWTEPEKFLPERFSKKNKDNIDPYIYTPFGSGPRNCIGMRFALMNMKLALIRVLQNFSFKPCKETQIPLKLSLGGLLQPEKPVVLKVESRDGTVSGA

[1] = molecular target: T1, Arachidonate 5-lipoxygenase-activating protein (Homo sapiens, UniProt P20292); experiment: Displacement of [3H]3-[5-(pyrid-2-ylmethoxy)-3-tert-butylthio-1-benzyl-indol-2-yl]-2,2-dimethylpropionic acid from FLAP in human polymorphonuclear cell membrane
T1 sequence (P20292 whole entry): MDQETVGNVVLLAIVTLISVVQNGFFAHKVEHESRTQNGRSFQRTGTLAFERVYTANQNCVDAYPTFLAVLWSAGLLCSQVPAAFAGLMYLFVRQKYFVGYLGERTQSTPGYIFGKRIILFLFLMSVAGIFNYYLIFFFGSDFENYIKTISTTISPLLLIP

[2] = Inhibition of calcium ionophore A-23187-stimulated LTB4 production in human leukocytes by ELISA; format: functional, cell-based; conditions: Leukocyte
Procedure, shortened: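 Dextran-sedimented, hypotonically lysed human leukocytes at 1.25 × 10^5 cells/mL, preincubated 5 min at 37 °C with compound in DMSO. Stimulated 5 min at 37 °C with A23187 (5 μL of 0.5 mM into 250 μL). Supernatant LTB4 measured by ELISA at 1:4 dilution; IC50 by nonlinear regression of % inhibition vs log concentration.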

Cytochrome P450 3A4 [3] = molecular target: T2, Cytochrome P450 3A4 (Homo sapiens, UniProt P08684); experiment: Inhibition of CYP3A4; format: ADME
T2 sequence (P08684 whole entry): as the sequence (P08684 whole entry) above

P2Y purinoceptor 12 = P2Y purinoceptor 12 (Homo sapiens, UniProt Q9H244); experiment: Agonist activity at human P2Y12 receptor; format: functional
P2Y purinoceptor 12, sequence (Q9H244 whole entry): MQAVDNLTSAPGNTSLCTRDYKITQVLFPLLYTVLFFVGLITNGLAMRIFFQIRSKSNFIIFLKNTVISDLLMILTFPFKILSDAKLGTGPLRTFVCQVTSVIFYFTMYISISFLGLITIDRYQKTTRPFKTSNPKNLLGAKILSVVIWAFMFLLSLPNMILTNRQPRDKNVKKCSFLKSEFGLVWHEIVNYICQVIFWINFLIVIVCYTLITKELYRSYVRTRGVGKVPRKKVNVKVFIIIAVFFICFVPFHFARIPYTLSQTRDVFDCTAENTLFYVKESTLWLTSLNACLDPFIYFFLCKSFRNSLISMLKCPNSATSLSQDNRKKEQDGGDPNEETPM

[4] = AUC in Sprague-Dawley rat at 10 mg/kg, po; format: ADME, organism-based; parameters: dose 10 mg/kg, route oral; conditions: plasma
Procedure, shortened: (§1)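 Male rats fasted overnight, 2 or 3 per route. Dosing was 2 mg/kg i.v. as a jugular bolus in PEG400/ethanol/water (40/10/50) and 10 mg/kg p.o. by gavage in 0.5% methylcellulose. Jugular cannula blood was sampled up to 24 h (8-9 samples). Plasma was acetonitrile-precipitated with buspirone internal standard and quantified by LC-MS/MS, positive ESI MRM, calibration […], LLOQ 1-5 ng/mL.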

Cytochrome P450 3A4 [5] = molecular target: T2, Cytochrome P450 3A4; experiment: Inhibition of CYP3A4 assessed as inhibition rate
[6] = Clearance in Sprague-Dawley rat at 2 mg/kg, iv and 10 mg/kg, po; format: ADME, organism-based; conditions: in vivo; procedure, shortened: as §1
[7] = Volume of distribution in dog at 2 mg/kg, iv and 5 mg/kg, po; format: ADME, organism-based, Canis lupus familiaris; conditions: in vivo
Cytochrome P450 1A2 = molecular target: T3, Cytochrome P450 1A2 (Homo sapiens, UniProt P05177); experiment: Inhibition of CYP1A2; format: ADME
T3 sequence (P05177 whole entry): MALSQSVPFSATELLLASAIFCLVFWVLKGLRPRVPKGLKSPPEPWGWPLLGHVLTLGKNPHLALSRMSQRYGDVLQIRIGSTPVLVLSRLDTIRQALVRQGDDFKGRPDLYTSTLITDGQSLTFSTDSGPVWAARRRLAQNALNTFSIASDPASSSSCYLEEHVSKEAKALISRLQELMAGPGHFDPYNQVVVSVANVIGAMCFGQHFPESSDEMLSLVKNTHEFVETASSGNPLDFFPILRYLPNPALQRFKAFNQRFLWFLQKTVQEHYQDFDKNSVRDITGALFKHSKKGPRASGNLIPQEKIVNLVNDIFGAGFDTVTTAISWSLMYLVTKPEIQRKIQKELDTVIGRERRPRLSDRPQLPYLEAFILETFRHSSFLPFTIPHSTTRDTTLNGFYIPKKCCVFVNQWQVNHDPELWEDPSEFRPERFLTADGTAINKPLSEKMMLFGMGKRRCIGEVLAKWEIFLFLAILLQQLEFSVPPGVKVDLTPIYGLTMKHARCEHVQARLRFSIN

[8] = Bioavailability in dog at 2 mg/kg, iv and 5 mg/kg, po; format: ADME, organism-based, Canis lupus familiaris; conditions: in vivo
[9] = Half life in dog at 2 mg/kg, iv; format: ADME, organism-based, Canis lupus familiaris; parameters: dose 2 mg/kg, route intravenous; conditions: in vivo
Mus musculus [10] = experiment: Antiasthamatic activity against ovalbumin-induced airway lung inflammation in BALB/c mouse bronchoalveolar lavage model assessed as inhibition of increase in eosinophile peroxidase level at 10 mg/kg, po every 6 hrs administered 2 hrs prior to ovalbumin-challenge after 24 hrs; format: functional
Procedure, shortened: (§2)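 Female BALB/c mice (20-25 g) were sensitized i.p. with OVA 100 μg/alum on days 0 and 14, then given intranasal OVA 50 μg in saline on day 21 under isoflurane. Oral 0.5% methocel vehicle or drug 10 mg/kg started 2 h before challenge, then every 6 h (4 doses). BAL with 4 × 0.3 mL PBS at 24 h; CysLTs and IL-5 by EIA, EPO by peroxidase assay.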

[11] = Volume of distribution at steady state in Sprague-Dawley rat at 2 mg/kg, iv and 10 mg/kg, po; format: ADME, organism-based; conditions: in vivo, read-out: Vdss; procedure, shortened: as §1
[12] = Cmax in Sprague-Dawley rat after 10 mg/kg oral dose; format: ADME, organism-based; parameters: dose 10 mg/kg, route oral; conditions: in vivo; procedure, shortened: as §1
Cytochrome P450 2C19 = Cytochrome P450 2C19 (Homo sapiens, UniProt P33261); experiment: Inhibition of CYP2C19; format: ADME
Cytochrome P450 2C19, sequence (P33261 whole entry): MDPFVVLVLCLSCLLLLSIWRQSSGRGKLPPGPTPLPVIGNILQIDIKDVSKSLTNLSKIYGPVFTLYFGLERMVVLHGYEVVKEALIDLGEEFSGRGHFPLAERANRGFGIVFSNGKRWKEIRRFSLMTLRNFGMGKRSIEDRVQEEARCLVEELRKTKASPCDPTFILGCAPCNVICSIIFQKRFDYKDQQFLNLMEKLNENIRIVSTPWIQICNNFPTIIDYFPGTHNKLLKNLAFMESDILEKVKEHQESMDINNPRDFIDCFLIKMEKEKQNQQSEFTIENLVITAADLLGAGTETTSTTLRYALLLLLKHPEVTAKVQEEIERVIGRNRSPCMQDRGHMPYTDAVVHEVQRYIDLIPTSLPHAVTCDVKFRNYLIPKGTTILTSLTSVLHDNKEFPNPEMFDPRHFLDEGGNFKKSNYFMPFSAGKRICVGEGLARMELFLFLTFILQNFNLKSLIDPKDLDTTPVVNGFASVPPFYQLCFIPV

[13] = Half life in Sprague-Dawley rat at 2 mg/kg, iv; format: ADME, organism-based; parameters: dose 2 mg/kg, route intravenous; conditions: in vivo; procedure, shortened: as §1
Mus musculus [14] = experiment: Antiasthamatic activity against ovalbumin-induced airway lung inflammation in BALB/c mouse bronchoalveolar lavage model assessed as inhibition of increase om cysteinyl leukotrienes level at 10 mg/kg, po every 6 hrs administered 2 hrs prior to ovalbumin-challenge after 24 hrs; format: functional; procedure, shortened: as §2
[15] = Plasma concentration in BALB/c mouse at 10 mg/kg, po after 6 hrs; format: ADME, organism-based; parameters: dose 10 mg/kg, route oral
Procedure, shortened: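 Female BALB/c mice, separate cohort (n = 6). Single oral dose 10 mg/kg; plasma drug level measured 6 h post-dose.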

[16] = Bioavailability in Sprague-Dawley rat at 2 mg/kg, iv and 10 mg/kg, po; format: ADME, organism-based; conditions: Sprague-Dawley, in vivo; procedure, shortened: as §1
Mus musculus [17] = experiment: Antiasthamatic activity against ovalbumin-induced airway lung inflammation in BALB/c mouse bronchoalveolar lavage model assessed as inhibition of increase in IL5 level at 10 mg/kg, po every 6 hrs administered 2 hrs prior to ovalbumin-challenge after 24 hrs; format: functional, organism-based; parameters: dose 10 mg/kg; procedure, shortened: as §2
Rattus norvegicus = experiment: Volume of distribution at steady state in Sprague-Dawley rat at 10 mg/kg, po; format: ADME, organism-based; parameters: dose 10 mg/kg, route oral; conditions: in vivo; procedure, shortened: as §1
[18] = Clearance in Sprague-Dawley rat 10 mg/kg, po; format: ADME, organism-based; parameters: dose 10 mg/kg, route oral; conditions: in vivo; procedure, shortened: as §1
[19] = Half life in Sprague-Dawley rat at 10 mg/kg, po; format: ADME, organism-based; parameters: dose 10 mg/kg, route oral; conditions: in vivo; procedure, shortened: as §1
[20] = Half life in Sprague-Dawley rat at 2 mg/kg, iv after 6 to 24 hrs; format: ADME, organism-based; parameters: dose 2 mg/kg, route intravenous; conditions: in vivo; procedure, shortened: as §1

Cc1ccc(-c2ccc(Cn3c(CC(C)(C)C(=O)O)c(SC(C)(C)C)c4cc(OCc5ccccn5)ccc43)cc2)cn1
IC50 (Blood): 577 nM | IC50 (Cytochrome P450 2D6): > 10000 nM | IC50 (Cytochrome P450 2C9): 10000 nM | inhibition at 10 µM (CYP3A4): 64% | IC50 [1]: 6.5 nM | IC50 [2]: 1.3 nM

CC(C)(C)Sc1c(CC(C)(C)C(=O)O)n(Cc2ccc(Cl)cc2)c2ccc(OCc3ccccn3)cc12
IC50 (Blood): 512 nM | IC50 (Cytochrome P450 2D6): > 30000 nM | IC50 (Cytochrome P450 2C9): 1000 nM | IC50 [1]: 1.7 nM | IC50 (Cytochrome P450 3A4 [3]): 11500 nM | IC50 [2]: 0.8 nM

CCCCC/C=C\C\C=C/C=C/C=C/[C@@H](SC[C@H](N)C(=O)O)[C@@H](O)CCCC(=O)O [LEUKOTRIEN E4]
EC50 (P2Y purinoceptor 12): 1.3 nM

COc1ccc(-c2ccc(Cn3c(CC(C)(C)C(=O)O)c(SC(C)(C)C)c4cc(OCc5ccccn5)ccc43)cc2)cn1
AUC [4]: 26000 ng·h/mL | IC50 (Blood): 349 nM | IC50 (Cytochrome P450 2D6): > 30000 nM | IC50 (Cytochrome P450 2C9): > 50000 nM | TDI (Cytochrome P450 3A4 [5]): 0.015 min⁻¹ | clearance [6]: 5.4 mL/min/kg | IC50 [1]: 4.2 nM | Vd [7]: 0.41 L/kg | IC50 (Cytochrome P450 3A4 [3]): > 50000 nM | IC50 (Cytochrome P450 1A2): > 50000 nM | bioavailability [8]: 64% | half-life [9]: 5.2 h | inhibition in vivo at 10 mg/kg (Mus musculus [10]): 60% | Vd [11]: 0.3 L/kg | Cmax [12]: 9000 ng/mL | IC50 (Cytochrome P450 2C19): > 50000 nM | half-life [13]: 2.2 h | inhibition in vivo at 10 mg/kg (Mus musculus [14]): 60% | concentration at 6 h [15]: 406 nM | bioavailability [16]: 100% | Activity (Mus musculus [17]): Active | IC50 [2]: 0.5 nM

COc1ccc(-c2ccc(Cn3c(CC(C)(C)C(=O)O)c(S(=O)(=O)C(C)(C)C)c4cc(OCc5ccccn5)ccc43)cc2)cn1
IC50 (Blood): 3420 nM | IC50 [1]: 205 nM | IC50 [2]: 59 nM

CC(C)(Cc1c(CC2CCC2)c2cc(OCc3ccccn3)ccc2n1Cc1ccc(-c2nccs2)cc1)C(=O)O
IC50 (Blood): 391 nM | IC50 [1]: 6.6 nM | IC50 [2]: 1.1 nM

Cc1ccc(-c2ccc(Cn3c(CC(C)(C)C(=O)O)c(SC(C)(C)C)c4cc(OCc5ccccn5)ccc43)cc2)nn1
IC50 (Blood): 4370 nM | IC50 [1]: 27 nM | IC50 [2]: 17 nM

COc1ccc(-c2ccc(Cn3c(CC(C)(C)C(=O)O)c(SC(C)(C)C)c4cc(OCc5ccccn5)ccc43)cc2)nc1
AUC [4]: 61600 ng·h/mL | IC50 (Blood): 277 nM | IC50 (Cytochrome P450 2D6): > 10000 nM | IC50 (Cytochrome P450 2C9): > 10000 nM | inhibition at 10 µM (CYP3A4): 61% | IC50 [1]: 6.8 nM | Vdss (Rattus norvegicus): 0.51 L/kg | CL/F [18]: 2.8 mL/min/kg | Cmax [12]: 21800 ng/mL | bioavailability [16]: 100% | half-life [19]: 1.9 h | IC50 [2]: 4.1 nM

CC(C)(C)Sc1c(CC(C)(C)C(=O)O)n(Cc2ccc(-c3cccnc3)cc2)c2ccc(OCc3ccccn3)cc12
AUC [4]: 1880 ng·h/mL | IC50 (Blood): 370 nM | IC50 (Cytochrome P450 2D6): 2600 nM | IC50 (Cytochrome P450 2C9): 15500 nM | clearance [6]: 7 mL/min/kg | IC50 [1]: 9 nM | IC50 (Cytochrome P450 3A4 [3]): 4700 nM | half-life [20]: 7.6 h | Vd [11]: 0.38 L/kg | Cmax [12]: 920 ng/mL | bioavailability [16]: 8% | IC50 [2]: 3.4 nM

CC(C)(C)CCc1c(CC(C)(C)C(=O)O)n(Cc2ccc(-c3nccs3)cc2)c2ccc(OCc3ccccn3)cc12
IC50 (Blood): 4860 nM | IC50 [1]: 229 nM | IC50 [2]: 5.3 nM

CC(C)(C)Sc1c(CC(C)(C)C(=O)O)n(Cc2ccc(-c3ncc(F)s3)cc2)c2ccc(OCc3ccccn3)cc12
TDI (Cytochrome P450 3A4 [5]): 0.017 min⁻¹ | IC50 [1]: 2.1 nM

COc1nc(-c2ccc(Cn3c(CC(C)(C)C(=O)O)c(SC(C)(C)C)c4cc(OCc5ccccn5)ccc43)cc2)cs1
TDI (Cytochrome P450 3A4 [5]): 0.018 min⁻¹ | IC50 [1]: 3.3 nM
